Results published in article PMC6543826 (Bioorganic chemistry, 2018).
Several values for one entry are separate records, joined by “and”; a condition that tells them apart may be missing. Equal values may be shown once.

Tests used:
ERK2 = ERK2 (Rattus norvegicus, UniProt P63086); assay: in vitro radioactive kinase assay, Ets-1 phosphorylation by ERK2; format: biochemical
Summary of the method: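 Activated rat ERK2 (2 nM) was tested with His-Ets-1 (1–138) at 28–30 °C in HEPES pH 7.5 buffer with 11 mM MgCl2, BSA and 5% DMSO. Reactions were started with [γ-32P]ATP (10 or 100 μM).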

KM 12 = assay: cells; format: cell-based
T-47D = assay: cells; format: cell-based
SF-295 = assay: cells; format: cell-based
HCC-2998 = assay: cells; format: cell-based
MALME-3M = assay: cells; format: cell-based
ERK1 = ERK1 (Homo sapiens, UniProt P27361); assay: in vitro radioactive kinase assay, Ets-1 phosphorylation by ERK1; format: biochemical; conditions: ERK1 IC50, 100 μM ATP, 10 μM Ets-1
Sequence of ERK1 (P27361 whole entry, species assumed): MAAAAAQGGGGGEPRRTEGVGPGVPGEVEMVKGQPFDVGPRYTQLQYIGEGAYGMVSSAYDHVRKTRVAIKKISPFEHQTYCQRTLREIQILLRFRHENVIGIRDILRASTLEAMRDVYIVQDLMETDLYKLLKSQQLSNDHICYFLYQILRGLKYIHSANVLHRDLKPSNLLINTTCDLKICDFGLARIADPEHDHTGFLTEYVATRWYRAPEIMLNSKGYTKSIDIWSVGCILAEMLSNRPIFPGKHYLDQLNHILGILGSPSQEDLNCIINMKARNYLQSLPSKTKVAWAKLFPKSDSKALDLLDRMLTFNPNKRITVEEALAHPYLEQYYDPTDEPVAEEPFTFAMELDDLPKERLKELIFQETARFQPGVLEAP
Summary of the method: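 Radiometric assay at 28–30 °C in 25 mM HEPES pH 7.5, 50 mM KCl, 0.1 mM EDTA/EGTA, 2 mM DTT, 11 mM MgCl2, 10 μg mL−1 BSA and 5% DMSO (final). 2 nM activated ERK1 was used with 10 μM His-Ets-1 (1–138). Reactions were started with [γ-32P]ATP (10 or 100 μM). IC50 came from fitting rate versus inhibitor concentration to a hyperbolic decay equation.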

JNK2 = JNK2 (Homo sapiens, UniProt P45984); assay: in vitro kinase assay, GST-c-Jun; format: biochemical
Sequence of JNK2 (P45984 whole entry): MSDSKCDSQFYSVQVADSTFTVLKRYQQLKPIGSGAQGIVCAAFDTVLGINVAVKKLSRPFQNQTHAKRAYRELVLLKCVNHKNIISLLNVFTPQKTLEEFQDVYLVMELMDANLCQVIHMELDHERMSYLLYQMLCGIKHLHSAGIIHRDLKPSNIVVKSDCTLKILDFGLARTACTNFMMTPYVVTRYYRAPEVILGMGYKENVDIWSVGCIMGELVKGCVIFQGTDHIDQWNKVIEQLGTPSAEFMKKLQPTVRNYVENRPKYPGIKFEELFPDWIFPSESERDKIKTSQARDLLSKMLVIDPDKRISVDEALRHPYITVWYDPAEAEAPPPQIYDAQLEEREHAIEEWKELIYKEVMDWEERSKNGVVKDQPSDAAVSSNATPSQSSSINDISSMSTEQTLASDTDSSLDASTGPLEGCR

MDA-MB-468 = assay: cells; format: cell-based
SF-268 = assay: cells; format: cell-based
DU-145 = assay: cells; format: cell-based
HCT-116 = assay: cells; format: cell-based
A549/ATCC = assay: cells; format: cell-based
RPMI-8226 = assay: cells; format: cell-based
NCI-H460 = assay: cells; format: cell-based
HOP-62 = assay: cells; format: cell-based
OVCAR-8 = assay: cells; format: cell-based
SN12C = assay: cells; format: cell-based
[1] = test system: NCI-60 panel of tumor cell lines
SW-620 = assay: cells; format: cell-based
MCF7 = assay: cells; format: cell-based
MOLT-4 = assay: cells; format: cell-based
K-562 = assay: cells; format: cell-based
SK-MEL-5 = assay: cells; format: cell-based
NCI-H23 = assay: cells; format: cell-based
SK-MEL-28 = assay: cells; format: cell-based
HOP-92 = assay: cells; format: cell-based
RXF 393 = assay: cells; format: cell-based
SK-OV-3 = assay: cells; format: cell-based
HCT-15 = assay: cells; format: cell-based
SR = assay: cells; format: cell-based
OVCAR-4 = assay: cells; format: cell-based

Sequence of ERK2 (P63086 whole entry): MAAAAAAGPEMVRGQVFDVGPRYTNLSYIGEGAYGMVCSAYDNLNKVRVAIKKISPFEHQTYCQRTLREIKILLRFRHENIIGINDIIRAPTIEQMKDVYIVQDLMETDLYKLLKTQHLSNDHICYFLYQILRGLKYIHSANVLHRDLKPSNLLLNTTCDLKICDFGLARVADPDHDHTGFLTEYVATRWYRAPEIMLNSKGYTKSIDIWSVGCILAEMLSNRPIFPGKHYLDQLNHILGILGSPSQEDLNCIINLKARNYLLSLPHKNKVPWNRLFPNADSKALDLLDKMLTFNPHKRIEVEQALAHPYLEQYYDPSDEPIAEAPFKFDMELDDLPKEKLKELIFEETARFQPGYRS

SMILES: O=C1c2ccccc2C(=O)c2c1oc1c2c(=O)[nH]c2ccc(Cl)cc21 [3b, 2-Chloronaphtho[2′,3′:4,5]furo[3,2-c]quinoline-6,7,12(5H)-trione]
- effect of excess Ets-1 (100 μM) on inhibition of ERK2 (ERK2; 5 μM inhibitor, 100 μM vs 10 μM Ets-1, 100 μM ATP): did not rescue
- IC50 (ERK2; ERK2 IC50, 10 μM ATP): 200 ± 10 nM
- IC50 (ERK2; ERK2 IC50, 100 μM ATP, 10 μM Ets-1): 600 ± 100 nM
- IC50 (ERK2; ERK2 IC50 at 100 μM ATP /10mM Ets-1, Table 4, 100 μM ATP /10mM Ets-1): 600 ± 100 nM
- GI50 (KM 12; Homo sapiens, KM12): 450 nM
- CC50 (KM 12; Homo sapiens, KM12, read-out: LC50): 27500 nM
- Growth percent (G%) (KM 12; KM 12, 10^−5 M, 48 h): 0.12%
- TGI (KM 12; KM 12, five-dose): 3020 nM
- GI50 (T-47D; Homo sapiens, T47D): 260 nM
- CC50 (T-47D; Homo sapiens, T47D, read-out: LC50): 5130 nM
- Growth percent (G%) (T-47D; T-47D, 10^−5 M, 48 h): −58.11%
- TGI (T-47D; T-47D, five-dose): 980 nM
- GI50 (SF-295; Homo sapiens, SF-295): 630 nM
- CC50 (SF-295; Homo sapiens, SF-295, read-out: LC50): 6610 nM
- Growth percent (G%) (SF-295; SF-295, 10^−5 M, 48 h): −1.34%
- TGI (SF-295; SF-295, five-dose): 2290 nM
- Growth percent (G%) (HCC-2998; HCC-2998, 10^−5 M, 48 h): 65.07%
- TGI (HCC-2998; HCC-2998, five-dose): 2570 nM
- CC50 (HCC-2998; Homo sapiens, HCC 2998, read-out: LC50): 9120 nM
- GI50 (MALME-3M; Homo sapiens, Malme-3M): 230 nM
- CC50 (MALME-3M; Homo sapiens, Malme-3M, read-out: LC50): 850 nM
- Growth percent (G%) (MALME-3M; MALME-3M, 10^−5 M, 48 h): −51.66%
- IC50 (ERK1): 500 ± 90 nM
- IC50 (JNK2): 24000 ± 1240 nM
- ability to inhibit JNK2 (in words) (JNK2): little tendency to inhibit
- GI50 (MDA-MB-468; Homo sapiens, MDA-MB-468): 250 nM
- CC50 (MDA-MB-468; Homo sapiens, MDA-MB-468, read-out: LC50): 4570 nM
- Growth percent (G%) (MDA-MB-468; MDA-MB-468, 10^−5 M, 48 h): −32.41%
- TGI (MDA-MB-468; MDA-MB-468, five-dose): 870 nM
- GI50 (SF-268; Homo sapiens, SF-268): 460 nM
- CC50 (SF-268; Homo sapiens, SF-268, read-out: LC50): 49000 nM
- Growth percent (G%) (SF-268; SF-268, 10^−5 M, 48 h): −31.69%
- TGI (SF-268; SF-268, five-dose): 3980 nM
- Growth percent (G%) (DU-145; DU-145, 10^−5 M, 48 h): −45.39%
- TGI (DU-145; DU-145, five-dose): 780 nM
- GI50 (DU-145; Homo sapiens, DU-145): 280 nM
- CC50 (DU-145; Homo sapiens, DU-145, read-out: LC50): 12300 nM
- Growth percent (G%) (HCT-116; HCT-116, 10^−5 M, 48 h): −12.24%
- TGI (HCT-116; HCT-116, five-dose): 1100 nM
- GI50 (HCT-116; Homo sapiens, HCT-116): 310 nM
- CC50 (HCT-116; Homo sapiens, HCT-116, read-out: LC50): 4570 nM
- Growth percent (G%) (A549/ATCC; A549/ATCC, 10^−5 M, 48 h): −0.05%
- TGI (A549/ATCC; A549/ATCC, five-dose): 2880 nM
- GI50 (A549/ATCC; Homo sapiens, A549): 1020 nM
- CC50 (A549/ATCC; Homo sapiens, A549, read-out: LC50): 8320 nM
- GI50 (RPMI-8226; Homo sapiens, RPMI-8226): 390 nM
- CC50 (RPMI-8226; Homo sapiens, RPMI-8226, read-out: LC50): > 100000 nM
- Growth percent (G%) (RPMI-8226; RPMI-8226, 10^−5 M, 48 h): 4.83%
- TGI (RPMI-8226; RPMI-8226, five-dose): 2630 nM
- GI50 (NCI-H460; Homo sapiens, NCI-H460): 220 nM
- CC50 (NCI-H460; Homo sapiens, NCI-H460, read-out: LC50): 1480 nM
- Growth percent (G%) (NCI-H460; NCI-H460, 10^−5 M, 48 h): −69.73%
- TGI (NCI-H460; NCI-H460, five-dose): 490 nM
- Growth percent (G%) (HOP-62; HOP-62, 10^−5 M, 48 h): −38.70%
- TGI (HOP-62; HOP-62, five-dose): 650 nM
- GI50 (HOP-62; Homo sapiens, HOP-62): 200 nM
- CC50 (HOP-62; Homo sapiens, HOP-62, read-out: LC50): 3240 nM
- GI50 (OVCAR-8; Homo sapiens, OVCAR-8): 390 nM
- CC50 (OVCAR-8; Homo sapiens, OVCAR-8, read-out: LC50): 30200 nM
- Growth percent (G%) (OVCAR-8; OVCAR-8, 10^−5 M, 48 h): −27.45%
- TGI (OVCAR-8; OVCAR-8, five-dose): 2290 nM
- Growth percent (G%) (SN12C; 10^−5 M, 48 h): −26.26%
- GI50 (SN12C; Homo sapiens): 200 nM
- CC50 (SN12C; Homo sapiens, read-out: LC50): 1350 nM
- TGI (SN12C; five-dose): 470 nM
- Average G% ([1]; average over tested NCI-60 cell lines, 10^−5 M (10 μM), 48 h): −4.7% and −4.5% and −4.69%
- TGI values, range over all cell lines ([1]; five-dose): 350 to 27540 nM
- TGI, average ([1]; five-dose): 1020 nM
- GI50 (SW-620; Homo sapiens, SW-620): 330 nM
- CC50 (SW-620; Homo sapiens, SW-620, read-out: LC50): 7590 nM
- Growth percent (G%) (SW-620; SW-620, 10^−5 M, 48 h): −53.04%
- TGI (SW-620; SW-620, five-dose): 1000 nM
- GI50 (MCF7; Homo sapiens, MCF7): 230 nM
- CC50 (MCF7; Homo sapiens, MCF7, read-out: LC50): 18600 nM
- Growth percent (G%) (MCF7; MCF7, 10^−5 M, 48 h): 0.70%
- TGI (MCF7; MCF7, five-dose): 1050 nM
- GI50 (MOLT-4; Homo sapiens, MOLT-4): 440 nM
- CC50 (MOLT-4; Homo sapiens, MOLT-4, read-out: LC50): > 100000 nM
- Growth percent (G%) (MOLT-4; MOLT-4, 10^−5 M, 48 h): 18.44%
- TGI (MOLT-4; MOLT-4, five-dose): 3160 nM
- GI50 (K-562; Homo sapiens, K562): 370 nM
- CC50 (K-562; Homo sapiens, K562, read-out: LC50): 50100 nM
- Growth percent (G%) (K-562; K-562, 10^−5 M, 48 h): 12.90%
- TGI (K-562; K-562, five-dose): 2000 nM
- GI50 (SK-MEL-5; Homo sapiens, SK-MEL-5): 1300 nM
- CC50 (SK-MEL-5; Homo sapiens, SK-MEL-5, read-out: LC50): 3720 nM
- Growth percent (G%) (SK-MEL-5; SK-MEL-5, 10^−5 M, 48 h): 12.31%
- TGI (SK-MEL-5; SK-MEL-5, five-dose): 1200 nM
- GI50 (NCI-H23; Homo sapiens, NCI-H23): 350 nM
- CC50 (NCI-H23; Homo sapiens, NCI-H23, read-out: LC50): 7080 nM
- Growth percent (G%) (NCI-H23; NCI-H23, 10^−5 M, 48 h): 21.21%
- TGI (NCI-H23; NCI-H23, five-dose): 1820 nM
- GI50 (SK-MEL-28; Homo sapiens, SK-MEL-28): 340 nM
- CC50 (SK-MEL-28; Homo sapiens, SK-MEL-28, read-out: LC50): 4680 nM
- Growth percent (G%) (SK-MEL-28; SK-MEL-28, 10^−5 M, 48 h): −11.84%
- TGI (SK-MEL-28; SK-MEL-28, five-dose): 1230 nM
- Growth percent (G%) (HOP-92; HOP-92, 10^−5 M, 48 h): −37.24%
- TGI (HOP-92; HOP-92, five-dose): 390 nM
- GI50 (HOP-92; Homo sapiens, HOP-92): 150 nM
- CC50 (HOP-92; Homo sapiens, HOP-92, read-out: LC50): 1000 nM
- GI50 (RXF 393; Homo sapiens, RXF 393): 210 nM
- CC50 (RXF 393; Homo sapiens, RXF 393, read-out: LC50): 2510 nM
- Growth percent (G%) (RXF 393; RXF 393, 10^−5 M, 48 h): −46.34%
- TGI (RXF 393; RXF 393, five-dose): 580 nM
- GI50 (SK-OV-3; Homo sapiens, SK-OV-3): 350 nM
- CC50 (SK-OV-3; Homo sapiens, SK-OV-3, read-out: LC50): 5620 nM
- Growth percent (G%) (SK-OV-3; SK-OV-3, 10^−5 M, 48 h): 1.64%
- TGI (SK-OV-3; SK-OV-3, five-dose): 1780 nM
- Growth percent (G%) (HCT-15; HCT-15, 10^−5 M, 48 h): −31.10%
- TGI (HCT-15; HCT-15, five-dose): 510 nM
- GI50 (HCT-15; Homo sapiens, HCT-15): 210 nM
- CC50 (HCT-15; Homo sapiens, HCT-15, read-out: LC50): 2000 nM
- Growth percent (G%) (SR; 10^−5 M, 48 h): 33.72%
- GI50 (SR; Homo sapiens): 500 nM
- CC50 (SR; Homo sapiens, read-out: LC50): > 100000 nM
- TGI (SR; five-dose): 3980 nM
- GI50 (OVCAR-4; Homo sapiens, OVCAR-4): 170 nM
- CC50 (OVCAR-4; Homo sapiens, OVCAR-4, read-out: LC50): 1510 nM
- Growth percent (G%) (OVCAR-4; OVCAR-4, 10^−5 M, 48 h): −42.04%
- TGI (OVCAR-4; OVCAR-4, five-dose): 450 nM
